In article PMC5532717 (ACS Central Science, 2017):

Tests used:
Type in all cases: biochemical
human β-glucosidase GBA1 [1] = target: T1, human β-glucosidase GBA1 (Homo sapiens, UniProt P04062, R534H); test: In vitro apparent IC50, recombinant GBA1
T1 sequence (P04062 40-536 R534H): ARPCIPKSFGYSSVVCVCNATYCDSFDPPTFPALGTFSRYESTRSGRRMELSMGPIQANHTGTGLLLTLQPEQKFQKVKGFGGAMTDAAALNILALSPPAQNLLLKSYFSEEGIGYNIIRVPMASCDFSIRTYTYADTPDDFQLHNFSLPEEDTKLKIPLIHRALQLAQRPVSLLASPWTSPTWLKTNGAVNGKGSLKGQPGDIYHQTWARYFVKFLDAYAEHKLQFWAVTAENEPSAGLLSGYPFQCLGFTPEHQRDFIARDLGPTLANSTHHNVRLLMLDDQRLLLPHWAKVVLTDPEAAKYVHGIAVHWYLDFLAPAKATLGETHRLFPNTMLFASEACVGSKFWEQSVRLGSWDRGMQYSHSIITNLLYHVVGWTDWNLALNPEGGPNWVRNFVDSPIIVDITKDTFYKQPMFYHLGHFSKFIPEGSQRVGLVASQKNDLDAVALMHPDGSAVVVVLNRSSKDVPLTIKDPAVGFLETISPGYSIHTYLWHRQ
Method in brief: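 Recombinant human GBA1 (Cerezyme) preincubated with a range of test compound concentrations for 30 min at 37 °C, then added to 4-MU-Glc substrate mixture to measure residual activity. Reaction quenched with 1 M NaOH–glycine (pH 10.3); 4-MU fluorescence read at λEX 366 / λEM 445 nm. Apparent IC50 is the mean of three technical replicates.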

GBA2 = target: T2, GBA2 (Homo sapiens, UniProt Q9HCG7); test: In vitro apparent IC50, GBA2 overexpressing HEK293T lysate, 4-MU-β-Glc
T2 sequence (Q9HCG7 1-927): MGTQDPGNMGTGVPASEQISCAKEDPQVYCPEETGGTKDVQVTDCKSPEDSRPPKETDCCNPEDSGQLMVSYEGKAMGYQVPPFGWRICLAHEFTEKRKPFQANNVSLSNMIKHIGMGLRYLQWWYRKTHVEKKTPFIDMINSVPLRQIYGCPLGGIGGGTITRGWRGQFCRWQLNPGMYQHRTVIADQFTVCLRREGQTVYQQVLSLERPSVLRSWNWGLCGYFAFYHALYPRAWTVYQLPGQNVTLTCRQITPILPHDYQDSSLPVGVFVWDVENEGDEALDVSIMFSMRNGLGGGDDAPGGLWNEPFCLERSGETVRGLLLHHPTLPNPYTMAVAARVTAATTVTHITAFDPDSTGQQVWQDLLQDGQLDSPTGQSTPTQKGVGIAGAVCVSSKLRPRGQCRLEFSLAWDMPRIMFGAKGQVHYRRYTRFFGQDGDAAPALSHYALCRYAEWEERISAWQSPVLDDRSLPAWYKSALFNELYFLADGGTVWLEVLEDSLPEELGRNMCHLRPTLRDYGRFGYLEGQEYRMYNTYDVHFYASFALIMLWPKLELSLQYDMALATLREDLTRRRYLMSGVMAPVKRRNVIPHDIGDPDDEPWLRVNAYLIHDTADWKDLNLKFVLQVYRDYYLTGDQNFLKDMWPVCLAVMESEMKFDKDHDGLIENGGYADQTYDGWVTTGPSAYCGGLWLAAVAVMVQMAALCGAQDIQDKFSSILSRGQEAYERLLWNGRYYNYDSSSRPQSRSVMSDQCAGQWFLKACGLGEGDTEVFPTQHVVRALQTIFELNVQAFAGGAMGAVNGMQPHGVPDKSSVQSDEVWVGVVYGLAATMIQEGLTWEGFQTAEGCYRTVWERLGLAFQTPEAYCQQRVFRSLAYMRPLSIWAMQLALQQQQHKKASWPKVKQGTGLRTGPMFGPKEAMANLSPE
Method in brief: (§1)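 The enzyme source was GBA2-overexpressing HEK293T lysate or recombinant human GAA. It was preincubated 30 min at 37 °C with a range of test compound concentrations, then transferred into 4-MU glucoside substrate mixture to measure residual activity. Quenched with 1 M NaOH–glycine pH 10.3; 4-MU fluorescence at λex 366/λem 445 nm. Apparent IC50 is the mean of three technical replicates.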

human α-glucosidase GAA [2] = target: T3, human α-glucosidase GAA (Homo sapiens, UniProt P10253); test: In vitro apparent IC50, recombinant GAA
Method in brief: as §1

human β-glucosidase GBA1 [3] = target: T1, human β-glucosidase GBA1; test: Inhibition kinetics, recombinant GBA1, 2,4-DNP-β-Glc; conditions: irreversible inhibition, 37 °C, pH 5.2
Method in brief: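 Recombinant human GBA1 preincubated with test compound for 0.5–8 min (fast inhibitors) or 0.5–360 min (slow), then added to 2,4-DNP-Glc. Residual rate taken from 400 nm absorbance versus a no-inhibitor control. kobs is the slope of −ln V/V0 versus time; kinact and KI come from a hyperbolic fit of kobs versus [I]. For fast inhibition (>50% after 30 s), kinact/KI is the linear slope at [I] ≪ KI.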

human α-glucosidase GAA [4] = target: T3, human α-glucosidase GAA; test: Inhibition kinetics, recombinant GAA, 2,4-DNP-α-Glc

IC50 (human β-glucosidase GBA1 [1]): 165 ± 4 nM | IC50 (GBA2): 139 ± 60 nM | IC50 (human α-glucosidase GAA [2]): > 100000 nM | β-glucosidase GBA1 kinact (human β-glucosidase GBA1 [3]): 0.72 min^–1 | Ki (human α-glucosidase GAA [4]): > 500000 nM
SMILES: OC[C@@H]1[C@@H](O)[C@H](O)[C@@H](O)[C@@H]2O[C@H]12 [Compound 1, cyclophellitol, reference compound]
